Measured values: ChEMBL document CHEMBL4177770, “Discovery of MK-6169, a Potent Pan-Genotype Hepatitis C Virus NS5A Inhibitor with Optimized Activity against Common Resistance-Associated Substitutions” (J Med Chem, 2018)
Where a chain is given by its changes, count along the chain named.

What was measured:
[1] = biological target: T1, Nonstructural protein 5A (Hepatitis C virus) (UniProt Q5L478); assay: Inhibition of NS5A in HCV genotype 4a infected in HuH7 replicon cells assessed as decrease in viral replication after 3 days by RT-PCR method; format: cell-based; conditions: Hepatitis C virus subtype 4a
T1 sequence (whole entry): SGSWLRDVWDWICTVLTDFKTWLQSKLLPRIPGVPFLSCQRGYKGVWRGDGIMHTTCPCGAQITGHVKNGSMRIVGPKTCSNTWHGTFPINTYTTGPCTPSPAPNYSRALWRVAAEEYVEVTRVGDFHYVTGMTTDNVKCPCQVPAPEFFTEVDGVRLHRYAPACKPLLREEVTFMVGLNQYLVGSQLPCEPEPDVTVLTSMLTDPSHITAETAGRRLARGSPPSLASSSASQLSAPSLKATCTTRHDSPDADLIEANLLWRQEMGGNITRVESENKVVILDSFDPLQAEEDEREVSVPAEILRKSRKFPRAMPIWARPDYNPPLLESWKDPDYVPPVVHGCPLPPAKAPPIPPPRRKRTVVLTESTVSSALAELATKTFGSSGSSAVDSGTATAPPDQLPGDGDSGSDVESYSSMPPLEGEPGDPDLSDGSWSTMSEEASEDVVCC

[2] = Clearance in Wistar Han rat at 2 mg/kg, iv by LC/MS method; format: ADME, organism-based; conditions: in vivo
How it was run: (§1)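 Male Wistar Han rats, two per group, dosed IV at 2 mg/kg in 60% PEG200. Plasma was obtained by centrifuging the blood, and compound concentrations were measured by LC/MS.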

[3] = biological target: T1, Nonstructural protein 5A (Hepatitis C virus); assay: Inhibition of NS5A L31M mutant in HCV genotype 2b infected in HuH7 replicon cells assessed as decrease in viral replication after 3 days by RT-PCR method; format: cell-based; conditions: Hepatitis C virus subtype 2b
[4] = biological target: T1, Nonstructural protein 5A (Hepatitis C virus); assay: Inhibition of NS5A in HCV genotype 1b infected in HuH7 replicon cells assessed as decrease in viral replication after 3 days by RT-PCR method; format: cell-based; conditions: Hepatitis C virus subtype 1b
[5] = AUC in Wistar Han rat at 10 mg/kg, po by LC/MS method; format: ADME, organism-based; conditions: in vivo
How it was run: (§2)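 Male Wistar Han rats, two per dosing group, dosed orally at 10 mg/kg in 10% TWEEN. Plasma was separated from collected blood by centrifugation and analysed by LC/MS.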

[6] = Half life in Wistar Han rat at 2 mg/kg, iv by LC/MS method; format: ADME, organism-based; conditions: in vivo; how it was run: as §1
[7] = Drug level in Wistar Han rat at 10 mg/kg, po measured at 24 hrs by LC/MS method; format: ADME, organism-based; conditions: in vivo, read-out: Drug uptake; how it was run: as §2
[8] = biological target: T1, Nonstructural protein 5A (Hepatitis C virus); assay: Inhibition of NS5A in HCV genotype 3a infected in HuH7 replicon cells assessed as decrease in viral replication after 3 days by RT-PCR method; format: cell-based; conditions: Hepatitis C virus subtype 3a
[9] = biological target: T1, Nonstructural protein 5A (Hepatitis C virus); assay: Inhibition of NS5A in HCV genotype 1a infected in HuH7 replicon cells assessed as decrease in viral replication after 3 days by RT-PCR method; format: cell-based; conditions: Hepatitis C virus subtype 1a
[10] = tested on: T2, Nonstructural protein 5A (Hepatitis C virus), Q5L478 [Y93H]; assay: Inhibition of NS5A Y93H mutant in HCV genotype 1a infected in HuH7 replicon cells assessed as decrease in viral replication after 3 days by RT-PCR method; format: cell-based; conditions: Hepatitis C virus subtype 1a
T2 sequence (whole entry): T1 sequence (whole entry) with Y93H

[11] = biological target: T1, Nonstructural protein 5A (Hepatitis C virus); assay: Inhibition of NS5A L31V mutant in HCV genotype 1a infected in HuH7 replicon cells assessed as decrease in viral replication after 3 days by RT-PCR method; format: cell-based; conditions: Hepatitis C virus subtype 1a
[12] = Cmax in Wistar Han rat at 10 mg/kg, po by LC/MS method; format: ADME, organism-based; parameters: dose 10 mg/kg, route oral; conditions: in vivo; how it was run: as §2
[13] = Oral bioavailability in Wistar Han rat at 10 mg/kg by LC/MS method; format: ADME, organism-based; conditions: in vivo; how it was run: as §2

Row | SMILES | EC90 [1] [pM] | clearance [2] [mL/min/kg] | EC90 [3] [pM] | EC90 [4] [pM] | AUC [5] [µM·h] | half-life [6] [h] | concentration at 24 h [7] [nM] | EC90 [8] [pM] | EC90 [9] [pM] | EC90 [10] [pM] | EC90 [11] [pM] | Cmax [12] [nM] | bioavailability [13] [%]
1 | CCCc1ncc([C@@H]2Oc3cc(-c4cnc([C@@H]5CCCN5C(=O)[C@@H](NC(=O)OC)C(C)C)[nH]4)cc(F)c3-c3cc4cc(-c5cnc([C@@H]6CCCN6C(=O)[C@@H](NC(=O)OC)[C@@H]6CCOC(C)(C)C6)[nH]5)ccc4n32)s1 | 6 | 21 | 15 | 5 | 0.08 | 4.5 | 1 | 8 | 4 | 18 | 6 | 20 | 1
2 | COC(=O)N[C@H](C(=O)N1CCC[C@H]1c1ncc(-c2cc(F)c3c(c2)O[C@@H](c2ccc(C4CC4)s2)n2c-3cc3cc(-c4cnc([C@@H]5CCCN5C(=O)[C@@H](NC(=O)OC)[C@H]5CCOC(C)(C)C5)[nH]4)ccc32)[nH]1)C(C)C | 7 | 11 | 27 | 7 | 0.24 | 5.2 | 1 | 9 | 4 | 18 | 2 | 25 | 1.6
3 | COC(=O)N[C@H](C(=O)N1CCC[C@H]1c1ncc(-c2cc(F)c3c(c2)O[C@@H](c2ccc(C4CC4)s2)n2c-3cc3cc(-c4cnc([C@@H]5CCCN5C(=O)[C@@H](NC(=O)OC)C5CCOC6(CC6)C5)[nH]4)ccc32)[nH]1)C(C)C (stereo partly specified) | 4 | 5 | 36 | 4 | 0.58 | 5.7 | 4 | 8 | 6 | 49 | 7 | 57 | 1.9
4 | CCCc1ccc([C@@H]2Oc3cc(-c4cnc([C@@H]5CCCN5C(=O)[C@@H](NC(=O)OC)C(C)C)[nH]4)cc(F)c3-c3cc4cc(-c5cnc([C@@H]6CCCN6C(=O)[C@@H](NC(=O)OC)[C@@H]6CCOC(C)(C)C6)[nH]5)ccc4n32)s1 | 11 |  | 84 | 9 |  |  |  | 16 | 10 | 78 | 6 |  | 
5 | COC(=O)N[C@H](C(=O)N1CCC[C@H]1c1ncc(-c2cc(F)c3c(c2)O[C@@H](c2ccc(C4CC4)s2)n2c-3cc3cc(-c4cnc([C@@H]5CCCN5C(=O)[C@@H](NC(=O)OC)C5CCO[C@H](C)C5)[nH]4)ccc32)[nH]1)C(C)C (stereo partly specified) | 10 | 11 | 14 | 4 | 0.21 | 4.7 | 1 | 7 | 4 | 9 | 3 | 25 | 1.4
6 | COC(=O)N[C@H](C(=O)N1CCC[C@H]1c1ncc(-c2cc(F)c3c(c2)O[C@@H](c2nc4c(s2)CCC4)n2c-3cc3cc(-c4cnc([C@@H]5CCCN5C(=O)[C@@H](NC(=O)OC)[C@@H]5CCOC(C)(C)C5)[nH]4)ccc32)[nH]1)C(C)C | 7 |  | 174 | 4 |  |  |  | 13 | 5 | 590 |  |  | 
7 | COC(=O)N[C@H](C(=O)N1CCC[C@H]1c1ncc(-c2ccc3c(c2)cc2n3[C@H](c3ccc(C4CC4)s3)Oc3cc(-c4cnc([C@@H]5CCCN5C(=O)[C@@H](NC(=O)OC)[C@@H]5CCOC(C)(C)C5)[nH]4)cc(F)c3-2)[nH]1)C(C)C | 4 | 9 | 31 | 5 | 0.45 | 6 | 4 | 13 | 6 | 36 | 1 | 40 | 2
8 | COC(=O)N[C@H](C(=O)N1CCC[C@H]1c1ncc(-c2cc(F)c3c(c2)O[C@@H](c2cc4c(s2)CCC4)n2c-3cc3cc(-c4cnc([C@@H]5CCCN5C(=O)[C@@H](NC(=O)OC)[C@@H]5CCOC(C)(C)C5)[nH]4)ccc32)[nH]1)C(C)C | 6 | 9 | 43 | 6 | 1.9 | 4.3 | 6 | 9 | 5 | 117 | 6 | 290 | 10.2
9 | COC(=O)N[C@H](C(=O)N1CCC[C@H]1c1ncc(-c2cc(F)c3c(c2)O[C@@H](c2ccc4c(c2)OCCC4)n2c-3cc3cc(-c4cnc([C@@H]5CCCN5C(=O)[C@@H](NC(=O)OC)[C@@H]5CCOC(C)(C)C5)[nH]4)ccc32)[nH]1)C(C)C | 5 | 25 | 17 | 5 | 0.08 | 3.8 | 1 | 7 | 3 | 48 | 4 | 10 | 1.2
10 | COC(=O)N[C@H](C(=O)N1CCC[C@H]1c1ncc(-c2cc(F)c3c(c2)O[C@@H](c2ccc4c(c2)O[C@@H](C)CC4)n2c-3cc3cc(-c4cnc([C@@H]5CCCN5C(=O)[C@@H](NC(=O)OC)[C@@H]5CCOC(C)(C)C5)[nH]4)ccc32)[nH]1)C(C)C | 8 |  | 102 | 7 |  |  |  | 8 | 5 | 348 | 5 |  | 
11 | COC(=O)N[C@H](C(=O)N1CCC[C@H]1c1ncc(-c2cc(F)c3c(c2)O[C@@H](c2cnc(C(C)C)s2)n2c-3cc3cc(-c4cnc([C@@H]5CCCN5C(=O)[C@@H](NC(=O)OC)[C@@H]5CCOC(C)(C)C5)[nH]4)ccc32)[nH]1)C(C)C | 7 |  | 19 | 6 |  |  |  | 38 | 6 | 329 | 4 |  | 
12 | COC(=O)N[C@H](C(=O)N1CCC[C@H]1c1ncc(-c2ccc3c(c2)cc2n3[C@H](c3ccc4c(c3)OCCC4)Oc3cc(-c4cnc([C@@H]5CCCN5C(=O)[C@@H](NC(=O)OC)C5CCOCC5)[nH]4)cc(F)c3-2)[nH]1)C(C)C | 2 | 19 | 5 | 3 | 0.05 | 1.9 |  | 3 | 2 | 8 | 1 | 10 | 0.5
13 | COC(=O)N[C@H](C(=O)N1CCC[C@H]1c1ncc(-c2ccc3c(c2)cc2n3[C@H](c3ccc4c(c3)OCCN4C)Oc3cc(-c4cnc([C@@H]5CCCN5C(=O)[C@@H](NC(=O)OC)C5CCOCC5)[nH]4)cc(F)c3-2)[nH]1)C(C)C | 9 | 13 | 54 | 7 | 0.1 | 3.8 | 1 | 17 | 71 | 73 |  | 16 | 0.8
14 | CC[C@@H]1CC([C@H](NC(=O)OC)C(=O)N2CCC[C@H]2c2ncc(-c3ccc4c(c3)cc3n4[C@H](c4ccc(C5CC5)s4)Oc4cc(-c5cnc([C@@H]6CCCN6C(=O)[C@@H](NC(=O)OC)C(C)C)[nH]5)cc(F)c4-3)[nH]2)C[C@H](CC)O1 (stereo partly specified) |  |  | 2700 |  |  |  |  | 62 | 17 | 642 |  |  | 
